A short description of series [1]: Toxicity in NOD/SCID mouse xenografted with patient-derived breast cancer cells assessed as morphological change in liver at 5 to 15 mg/kg, […] once daily for 20 days by HE staining based assay. Format: organism-based. Conditions: in vivo, iv, dose 5-15 mg/kg, time 20 day. Summed up: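 Female NOD-SCID mice implanted subcutaneously in the flank with about 2 mm³ TNBC PDX fragments. At about 100 mm³ tumour volume, randomised n=6/group: vehicle (PBS with 15% Cremophor EL), 5 or 15 mg/kg intraperitoneally daily. Killed at day 20; heart, liver, spleen, lung and kidney collected for morphological examination.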

For series [2], the system named is MDA231-LM2-4175. The series can be described thus: Antitumor activity against human MDA231-LM2-4175 cells xenografted in mouse assessed as reduction in Bcl-xL expression at 5 to 15 mg/kg, iv administered once daily for 20 days by Western blotting analysis. The format is functional, organism-based. The conditions noted are these: dose 5-15 mg/kg, time 20.0 day.

The test system of the next series is MDA-MB-468. The series can be described thus: Induction of apoptosis in human MDA-MB-468 cells assessed as necrotic cells at 3 uM after 48 hrs by Annexin-V-FITC/propidium iodide staining based flow cytometric analysis (reference value: 0.240%). Format: functional.
A short description of series [3]: Toxicity in NOD/SCID mouse xenografted with patient-derived breast cancer cells assessed as lethargy at 5 to 15 mg/kg, iv administered once daily for 20 days. Conditions: in vivo, 480 h, dose 5-15 mg/kg, time 20 day. The format is organism-based.
In series [4] the target is T1, Signal transducer and activator of transcription 3 (Homo sapiens, UniProt P40763). In words: Inhibition of HA-tagged STAT3 dimerization (unknown origin) expressed in HEK293T cells preincubated for 3 hrs followed by IL-3 stimulation by immunoprecipitation analysis. Format: cell-based. The conditions noted are these: dose 1-3 µM.
A short description of series [5]: AUC(0 to infinity) in Sprague-Dawley rat at 10 mg/kg, po measured up to 24 hrs by LC-MS/MS analysis. Format: ADME, organism-based. Set-up: route oral, dose 10 mg/kg, time <=24. The conditions noted are these: in vivo. The essentials: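 Male SD rats given a single oral dose of 10 mg/kg in DMSO/0.5% HPMC (5/95, v/v). Blood was drawn at 0.25, 0.5, 1, 2, 4, 8 and 24 h, and plasma was analysed by LC-MS/MS on a BEH phenyl column with a formic acid water/acetonitrile mobile phase.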

Series [6] deals with T1, Signal transducer and activator of transcription 3. In words: Inhibition of STAT3 in human MDA-MB-468 cells assessed as downregulation of Bcl-xL expression at 0.3 to 3 uM after 24 hrs by western blot analysis. The format is cell-based. The conditions noted are these: dose 0.3-3 µM. Summed up:
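TNBC cells given vehicle (0.1% DMSO) or graded compound levels for 24 h, lysed in RIPA with PMSF and phosphatase inhibitors. BCA-quantified lysate (20–50 µg) run on SDS-PAGE, transferred to PVDF, blocked in 5% BSA. Probed overnight at 4 °C for Bcl-xL, Mcl-1 and c-Myc, with β-actin. HRP secondary, ECL detection. Three independent experiments.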
On the technique in general: Immunoblotting shows a protein as a band on a membrane.

The target of series [7] is T2, Signal transducer and activator of transcription 5A (Homo sapiens) (UniProt P42229).
T2 sequence (whole entry): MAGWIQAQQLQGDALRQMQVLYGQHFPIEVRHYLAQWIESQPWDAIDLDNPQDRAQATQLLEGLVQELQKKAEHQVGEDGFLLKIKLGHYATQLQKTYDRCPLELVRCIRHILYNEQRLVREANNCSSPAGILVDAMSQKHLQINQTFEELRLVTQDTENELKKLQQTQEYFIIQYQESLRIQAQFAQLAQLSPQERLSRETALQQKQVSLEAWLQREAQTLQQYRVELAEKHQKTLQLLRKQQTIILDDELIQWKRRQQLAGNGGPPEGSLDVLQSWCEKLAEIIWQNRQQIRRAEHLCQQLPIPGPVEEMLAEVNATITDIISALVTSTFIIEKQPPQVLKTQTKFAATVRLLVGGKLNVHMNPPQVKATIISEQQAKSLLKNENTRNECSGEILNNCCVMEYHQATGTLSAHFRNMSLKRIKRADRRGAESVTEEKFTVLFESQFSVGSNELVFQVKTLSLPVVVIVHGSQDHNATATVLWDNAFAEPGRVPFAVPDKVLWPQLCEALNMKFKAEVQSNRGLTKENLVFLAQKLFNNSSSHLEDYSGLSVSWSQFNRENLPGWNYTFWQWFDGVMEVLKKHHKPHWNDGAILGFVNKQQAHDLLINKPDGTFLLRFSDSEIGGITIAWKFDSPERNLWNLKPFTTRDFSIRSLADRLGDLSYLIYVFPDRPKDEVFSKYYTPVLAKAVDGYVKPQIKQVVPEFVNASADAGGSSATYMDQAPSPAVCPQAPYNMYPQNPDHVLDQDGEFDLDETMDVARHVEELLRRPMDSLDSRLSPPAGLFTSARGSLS
In words: Inhibition of STAT5 DNA binding in human MDA-MB-231 cells at 3 uM after 3 hrs by EMSA analysis. The format is cell-based. The essentials: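 Cells exposed to vehicle or compound for 3 h. Nuclear extracts prepared and BCA-quantified. Nuclear protein (8–10 µg) incubated with biotinylated STAT3 or STAT5 probe, resolved on 6% native polyacrylamide gel, transferred to nylon membrane and detected with a gel-shift kit.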
On the technique in general: Mobility shift assays separate free from complexed probe on a gel.

The test system of series [8] is MDA231-LM2-4175. The series can be described thus: Antitumor activity against iv dosed human MDA231-LM2-4175 cells xenografted in mouse assessed as tumor growth inhibition administered once daily for 20 days. Format: functional, organism-based. The conditions noted are these: dose 5-15 mg/kg, time 20.0 day. (In general: In xenograft studies the graft and the host belong to different species.)

A short description of series [9]: Antiproliferative activity against human MDA231-LM2-4175 cells assessed as reduction in cell viability after 72 hrs by CCK8 assay. The format is functional, cell-based. Conditions: MDA231-LM2-4175, 72 h. The essentials: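 Cells seeded at 1000–8000 per well were grown overnight, then exposed to 0.1–100 μM compound or 0.1% DMSO vehicle for 72 h. CCK-8 was added for 0.5–4 h at 37 °C and absorbance read at 480 nm. Viability = (OD compound − blank)/(OD vehicle − blank) × 100, with medium as blank. IC50 fitted from three independent experiments.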

A short description of series [10]: Metabolic stability in human liver microsomes assessed as half life at 0.1 uM preincubated for 10 mins followed by NADPH addition and measured upto 60 mins by LC-MS/MS analysis. Format: ADME, Microsome. The conditions noted are these: time <=70 min. The essentials: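 Microsomes at 0.33 mg/mL in 0.1 M Tris pH 7.4 with 5 mM MgCl2; compound final 0.1 μM (0.01% DMSO, 0.005% BSA). Preincubated 10 min at 37 °C, then started with 1 mM NADPH. Sampled at 0, 7, 17, 30 and 60 min and quenched with cold methanol. Centrifuged, then analysed by LC-MS/MS.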

The test system of series [11] is MDA231-LM2-4175. In words: Antitumor activity against human MDA231-LM2-4175 cells xenografted in mouse assessed as reduction in Ki67 expression at 5 to 15 mg/kg, iv administered once daily for 20 days by immunohistochemical analysis. The format is functional, organism-based. The conditions noted are these: dose 5-15 mg/kg, time 20.0 day.
In another series the test system is Breast cancer cell line. In words: Antitumor activity against patient-derived breast cancer cells xenografted in NOD/SCID mouse assessed as reduction in pY705-STAT3 expression at 5 to 15 mg/kg, iv administered once daily for 20 days by Western blotting analysis. Format: functional, organism-based. The conditions noted are these: Homo sapiens, dose 5-15 mg/kg, time 20.0 day.

Activity calls are given as the source filed them. The rule behind the calls is not given here.

T1 sequence (P40763 whole entry): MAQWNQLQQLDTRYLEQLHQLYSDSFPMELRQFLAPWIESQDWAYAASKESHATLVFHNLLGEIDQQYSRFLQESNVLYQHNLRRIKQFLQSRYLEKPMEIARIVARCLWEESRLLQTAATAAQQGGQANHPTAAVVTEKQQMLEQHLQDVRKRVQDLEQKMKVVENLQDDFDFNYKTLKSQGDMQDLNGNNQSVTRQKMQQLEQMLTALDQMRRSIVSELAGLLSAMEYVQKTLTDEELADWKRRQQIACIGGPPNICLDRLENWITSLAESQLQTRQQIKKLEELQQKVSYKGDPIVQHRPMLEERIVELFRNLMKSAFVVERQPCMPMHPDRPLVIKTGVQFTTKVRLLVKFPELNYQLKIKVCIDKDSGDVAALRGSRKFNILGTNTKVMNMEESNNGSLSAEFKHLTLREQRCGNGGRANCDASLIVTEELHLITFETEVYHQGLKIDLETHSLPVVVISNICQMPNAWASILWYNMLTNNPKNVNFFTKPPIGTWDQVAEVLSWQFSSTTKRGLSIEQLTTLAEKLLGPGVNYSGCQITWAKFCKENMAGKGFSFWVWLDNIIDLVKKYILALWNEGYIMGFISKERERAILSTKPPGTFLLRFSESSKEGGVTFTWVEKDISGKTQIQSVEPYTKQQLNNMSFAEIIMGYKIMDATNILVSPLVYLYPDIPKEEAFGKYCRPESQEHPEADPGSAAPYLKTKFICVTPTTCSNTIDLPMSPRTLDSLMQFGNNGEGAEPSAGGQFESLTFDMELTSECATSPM

In the case of `O=C(Cc1c(-c2ccccc2)nc2ccccn12)Nc1ccc2c(c1)S(=O)(=O)C=C2`, the Activity result in series [1] was “Non-Toxic”; with MDA-MB-468 it was 1.33%; in series [3], “Non-Toxic”; in the series on MDA231-LM2-4175 [8], “Dose-Dependent Effect”. The result in the series with MDA231-LM2-4175 [2] and with Breast cancer cell line was Active. In addition, in [4], the inhibition entry was “Dose-Dependent Effect”. In addition, in series [5], the AUC(0-inf) is 56.1 ng·h/mL. In series [6], the inhibition entry is “Active”. For the same compound, in series [7], the inhibition entry was “inactive”. Also, the concentration for half-maximal inhibition (IC50) in [9] was 2500 nM. Further, the half-life at 0.1 µM in series [10] came to 24.2 min. The outcome in the series on MDA231-LM2-4175 [11] was inactive.

As usually defined, the AUC(0-inf) is the area under the concentration-time curve extrapolated to infinity. Lower therefore signals less exposure. For orientation: IC50 means the concentration at which inhibition is half-maximal. The term half-life denotes the time in which the quantity being followed falls by half.

The values are drawn from ChEMBL document CHEMBL4825680, “Structure-based discovery of potent and selective small-molecule inhibitors targeting signal transducer and activator of transcription 3 (STAT3)” (Eur J Med Chem, 2021).
